Results from different studies.
Lines come from different studies, so protocols differ.
Cell line: MDA-MB-468
Effect on: cell growth or viability

With `O=S(=O)(NN=Cc1cn(CCN2CCOCC2)c2ccccc12)c1ccc(Cl)cc1` the IC50 was 8.2 µM (MTT; 48 h).
`CN(N=O)c1ccc(C=Cc2ccnc3ccccc23)cc1` gave an IC50 of 3.5 µM (MTT).
`O=C(/C=C/c1ccccc1)c1ccccc1` gave an IC50 of > 50 µM (resazurin; 72 h).
For `c1ccc2c(c1)Cc1c(Cc3csc4ccccc34)ccc3cccc-2c13`, the IC50 was 157 µM (MTT).
`CC(C)(C)c1ccc(S(=O)(=O)NN=Cc2cn(CCN3CCOCC3)c3ccccc23)cc1` gave an IC50 of 29.6 µM (MTT; 48 h).
`CC1=CC(=C(c2ccc(N)c(C)c2)c2ccc(N)c(C)c2)C=CC1=N` gave an IC50 of 3.1 µM (MTT).
For `O=S(=O)(NN=Cc1cn(CCN2CCOCC2)c2ccccc12)c1ccc2ccccc2c1`, the IC50 was 53.4 µM (MTT; 48 h).
With `Nc1ccc2cc3[nH]c4cc(N)ccc4c3nc2c1` the IC50 was 0.11 µM (MTT).
`COc1ccc(/C=C/C(=O)c2cc(Br)ccc(=O)c2O)cc1` has an IC50 of 6.3 µM (MTT; 48 h).
`O=S(=O)(Cc1ccccc1)NN=Cc1cn(CCN2CCOCC2)c2ccccc12` gave an IC50 of 50.6 µM (MTT; 48 h).
`COc1cc(/C=C2\SC(=O)NC2=O)ccc1OCc1ccc(Cl)cc1Cl` has an IC50 of 32.5 µM (MTT; 48 h).
`Cc1ccccc1Sc1cc2ccccc2c2ccccc12` gave an IC50 of 29 µM (MTT).
For `Cc1cc(NS(=O)(=O)c2ccc(NC(=O)COc3ccc(C(C)(C)c4ccccc4)cc3)cc2)nc(C)n1`, the IC50 was 34.9 µM (MTT; 72 h).
`Cc1ccc(S(=O)(=O)NN=Cc2cn(CCN3CCOCC3)c3ccccc23)cc1` has an IC50 of 40.8 µM (MTT; 48 h).
The IC50 of `CC(=O)Nc1nc(C)c(-c2csc(Nc3ccccc3)n2)s1` is reported as 12.1 µM (MTT; 48 h).
The IC50 of `O=[N+]([O-])c1ccc(S(=O)(=O)NN=Cc2cn(CCN3CCOCC3)c3ccccc23)cc1` is reported as 37.1 µM (MTT; 48 h).
With `COc1ccc(Br)cc1/C=C/C(=O)c1ccc(NC(C)=O)cc1` the IC50 was 1.8 µM (MTT; 72 h).
With `Cc1c2cccc(Sc3ccccc3)c2c2c3c(cccc13)[S+](c1ccccc1)C2` (centres unmarked) the IC50 was 0.71 µM (MTT).
The IC50 of `Nc1nc(Nc2ccc(S(N)(=O)=O)cc2)sc1C(=O)c1cccc(F)c1` is reported as 0.85 µM (MTT; 72 h).
For `O=C(CSc1nc2ccc(N=Cc3ccc(Sc4nnnn4-c4ccccc4)o3)cc2s1)N1CCOCC1`, the IC50 was 20.4 µM (MTT; 72 h).
